Several values for one entry are separate records, joined by “and”; a condition that tells them apart may be missing. Equal entries are not always repeated.
How the values were obtained:
[1] = target: T1, DNA topoisomerase II (Homo sapiens) (UniProt P11388+Q02880); experiment: 50% inhibition of human DNA topoisomerase II; type: protein assay
Tumor Cell line [2] = experiment: Drug molar concentration required to inhibit 50% of human tumor cell growth; type: functional
How it was run: (§1)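 NCI panel of 54 human tumor lines from eight cancer types, mostly seeded at 20 000 cells/well. Cells were preincubated 24 h without drug, then exposed to five 10-fold dilutions for 48 h, fixed and stained with sulforhodamine B, and read spectrophotometrically. Versus control, GI50 (50% growth inhibition), TGI (0% growth) and LC50 (−50% growth) were calculated; mean graph midpoints average all lines.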

Tumor Cell line [3] = experiment: Drug concentration required to inhibit total cell growth; type: functional, Homo sapiens; conditions: read-out: Log TGI (converted); how it was run: as §1
Tumor Cell line [4] = experiment: LC 50 is the concentration required to cause 50% cell death; type: functional; conditions: Homo sapiens, read-out: Log LC50 (the source's name) (converted)
How it was run: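 NCI in vitro panel of 54 human tumor cell lines from eight cancer types, mostly seeded at 20 000 cells/well and preincubated 24 h without drug. Five 10-fold dilutions were then added for a further 48 h. Cells were fixed in situ and stained with sulforhodamine B, and bound dye was read spectrophotometrically. LC50 (−50% growth versus control) was taken from five-point dose-response curves and reported as the log10 mean-graph midpoint across lines.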

KB [5] = experiment: 50% reduction in the number of KB 7D (topoisomerase II, aMDR) resistant variant; type: functional, Homo sapiens; conditions: Homo sapiens, KB; read-out: ID50 (the source's name)
How it was run: (§2)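 KB cells (parental ATCC line and resistant variants) exposed to drug at five concentrations […] for 3 days. ID50 is the concentration giving 50% reduction in cell number, derived from the degree of inhibition at the five concentrations.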

KB [6] = experiment: Cytotoxicity against KB cells after a 3 day incubation; type: functional, Homo sapiens; conditions: Homo sapiens, KB, 72 h; read-out: ID50 (the source's name); how it was run: as §2
Nucleic Acid = experiment: Percentage inhibition of cellular protein-DNA complex formation; type: functional; conditions: Homo sapiens
[7] = target: T1, DNA topoisomerase II (Homo sapiens); experiment: inhibition of human DNA topoisomerase II; type: protein assay
[8] = target: T1, DNA topoisomerase II (Homo sapiens); experiment: 50% inhibition of human DNA topoisomerase II was measured; type: protein assay

## COc1cc([C@@H]2c3cc4c(cc3[C@@H](NCCN3CCOCC3)[C@H]3COC(=O)[C@H]23)OCO4)cc(OC)c1O
[1]
  ID50: 50 µM

## COc1cc([C@@H]2c3cc4c(cc3[C@@H](Nc3ccc(C(=O)O)cc3)[C@H]3COC(=O)[C@H]23)OCO4)cc(OC)c1O
Tumor Cell line [2]
  GI50: 12.9 µM
Tumor Cell line [3]
  TGI: 52.5 µM

## COc1cc([C@@H]2c3cc4c(cc3[C@@H](NCCCN(C)C)[C@H]3COC(=O)[C@H]23)OCO4)cc(OC)c1O
Tumor Cell line [2]
  GI50: 0.331 µM
Tumor Cell line [4]
  CC50: 12.6 µM
Tumor Cell line [3]
  TGI: 2.19 µM
KB [5]
  IC50: 0.66 µM

## CCOC(=O)N1CCC(N[C@@H]2c3cc4c(cc3[C@@H](c3cc(OC)c(O)c(OC)c3)[C@H]3C(=O)OC[C@@H]32)OCO4)CC1
KB [6]
  IC50: 0.74 µM
Tumor Cell line [2]; Homo sapiens, Tumor Cell line
  GI50: 1.35 µM
Tumor Cell line [3]; Homo sapiens, Tumor Cell line
  TGI: 7.76 µM

## COc1cc([C@@H]2c3cc4c(cc3[C@@H](NCCN3CCCCC3)[C@H]3COC(=O)[C@H]23)OCO4)cc(OC)c1O
Nucleic Acid
  Complex formation: 183% and 190%
[7]
  ID50: 50 µM and 25 µM

## COc1cc([C@@H]2c3cc4c(cc3[C@@H](NC3CCN(Cc5ccccc5)CC3)[C@H]3COC(=O)[C@H]23)OCO4)cc(OC)c1O
[1]
  ID50: 100 µM
[8]
  ID50: 50 µM

— ChEMBL document CHEMBL1127326, “Antitumor agents. 148. Synthesis and biological evaluation of novel 4 beta-amino derivatives of etoposide with better pharmacological profiles” (1994)
